Source: ChEMBL document CHEMBL4823258, “Development of Dimethylisoxazole-Attached Imidazo[1,2-a]pyridines as Potent and Selective CBP/P300 Inhibitors” (J Med Chem, 2021)
The source made the active and inactive calls. The calls are words filed in the database; no cut-off is given here.

Key:
CREB-binding protein [1] = biological target: T1, CREB-binding protein (Homo sapiens, UniProt Q92793); test: Inhibition of His-tagged CBP (unknown origin) using biotinylated-H3K56ac peptide as substrate incubated for 1 hr by AlphaScreen assay
Target sequence in this assay (Q92793 whole entry): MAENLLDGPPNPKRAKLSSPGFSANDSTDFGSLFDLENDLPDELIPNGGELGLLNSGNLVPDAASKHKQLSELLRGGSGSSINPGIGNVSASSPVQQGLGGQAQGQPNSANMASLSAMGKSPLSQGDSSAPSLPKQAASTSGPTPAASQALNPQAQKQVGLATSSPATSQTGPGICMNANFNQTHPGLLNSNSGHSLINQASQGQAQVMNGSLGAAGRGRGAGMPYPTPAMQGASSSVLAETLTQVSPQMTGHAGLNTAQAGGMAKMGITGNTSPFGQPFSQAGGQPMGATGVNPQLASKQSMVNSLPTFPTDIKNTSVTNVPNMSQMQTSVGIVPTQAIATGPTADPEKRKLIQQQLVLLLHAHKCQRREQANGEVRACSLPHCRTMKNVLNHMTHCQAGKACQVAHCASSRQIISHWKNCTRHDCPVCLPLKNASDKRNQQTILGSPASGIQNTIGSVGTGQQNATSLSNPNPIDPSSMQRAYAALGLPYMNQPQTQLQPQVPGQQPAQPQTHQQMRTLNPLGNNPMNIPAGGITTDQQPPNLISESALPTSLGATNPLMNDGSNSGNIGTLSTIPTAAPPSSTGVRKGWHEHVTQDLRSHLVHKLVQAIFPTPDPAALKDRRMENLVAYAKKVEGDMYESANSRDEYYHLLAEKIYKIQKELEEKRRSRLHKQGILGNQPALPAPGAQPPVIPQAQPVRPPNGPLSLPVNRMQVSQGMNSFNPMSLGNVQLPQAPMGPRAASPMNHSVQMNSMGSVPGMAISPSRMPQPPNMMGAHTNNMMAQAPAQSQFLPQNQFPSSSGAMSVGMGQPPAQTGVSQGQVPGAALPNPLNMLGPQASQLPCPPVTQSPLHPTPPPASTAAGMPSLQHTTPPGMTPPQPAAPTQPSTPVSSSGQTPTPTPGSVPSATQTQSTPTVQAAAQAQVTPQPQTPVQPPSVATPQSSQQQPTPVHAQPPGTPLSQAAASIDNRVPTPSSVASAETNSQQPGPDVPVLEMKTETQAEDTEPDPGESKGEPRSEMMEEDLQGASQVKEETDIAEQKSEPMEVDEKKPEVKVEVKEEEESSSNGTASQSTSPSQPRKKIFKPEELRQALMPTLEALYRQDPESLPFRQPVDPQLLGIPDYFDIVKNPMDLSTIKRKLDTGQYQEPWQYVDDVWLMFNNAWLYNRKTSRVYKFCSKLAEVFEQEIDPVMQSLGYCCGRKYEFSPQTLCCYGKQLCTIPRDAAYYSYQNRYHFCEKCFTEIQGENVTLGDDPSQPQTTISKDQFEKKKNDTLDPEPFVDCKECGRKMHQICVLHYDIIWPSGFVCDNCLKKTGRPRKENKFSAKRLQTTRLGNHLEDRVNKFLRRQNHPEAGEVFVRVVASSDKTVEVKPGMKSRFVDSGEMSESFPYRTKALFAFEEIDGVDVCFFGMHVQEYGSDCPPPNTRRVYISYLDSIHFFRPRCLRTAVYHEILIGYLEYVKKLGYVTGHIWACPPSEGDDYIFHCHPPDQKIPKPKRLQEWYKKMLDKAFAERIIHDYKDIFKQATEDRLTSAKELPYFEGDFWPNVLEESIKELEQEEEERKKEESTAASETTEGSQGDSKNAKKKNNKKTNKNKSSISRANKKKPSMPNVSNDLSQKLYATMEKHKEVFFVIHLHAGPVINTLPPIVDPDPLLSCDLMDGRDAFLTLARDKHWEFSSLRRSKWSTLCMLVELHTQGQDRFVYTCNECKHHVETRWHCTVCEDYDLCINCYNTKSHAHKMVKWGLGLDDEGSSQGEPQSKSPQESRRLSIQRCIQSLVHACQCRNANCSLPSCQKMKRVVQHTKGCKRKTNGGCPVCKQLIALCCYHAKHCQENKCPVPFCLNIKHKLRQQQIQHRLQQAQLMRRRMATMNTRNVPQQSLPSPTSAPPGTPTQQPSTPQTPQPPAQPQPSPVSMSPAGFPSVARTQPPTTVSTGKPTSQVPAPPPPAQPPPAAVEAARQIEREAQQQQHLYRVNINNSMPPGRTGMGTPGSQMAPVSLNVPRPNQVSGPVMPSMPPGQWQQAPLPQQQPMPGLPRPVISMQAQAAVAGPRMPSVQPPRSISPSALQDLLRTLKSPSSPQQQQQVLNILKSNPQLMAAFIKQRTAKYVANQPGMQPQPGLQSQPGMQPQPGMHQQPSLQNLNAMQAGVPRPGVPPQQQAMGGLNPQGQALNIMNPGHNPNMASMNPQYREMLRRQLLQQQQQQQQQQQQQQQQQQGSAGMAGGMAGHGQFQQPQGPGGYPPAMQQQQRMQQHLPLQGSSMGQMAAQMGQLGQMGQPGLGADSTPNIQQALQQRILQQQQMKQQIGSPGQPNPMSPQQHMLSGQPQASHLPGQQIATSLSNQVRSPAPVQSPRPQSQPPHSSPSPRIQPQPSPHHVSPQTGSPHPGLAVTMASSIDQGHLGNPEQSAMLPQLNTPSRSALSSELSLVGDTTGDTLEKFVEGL

[2] = biological target: T2, Bromodomain-containing protein 4 (Homo sapiens, UniProt O60885); test: Inhibition of His-tagged BRD4 BD1 (unknown origin) using biotinylated-JQ1 peptide as substrate incubated for 1 hr by AlphaScreen assay
Homo sapiens = species: Homo sapiens; test: Selectivity ratio of IC50 for His-tagged BRD4 BD1 (unknown origin) using biotinylated-JQ1 peptide as substrate to IC50 for His-tagged CBP (unknown origin) using biotinylated-H3K56ac peptide as substrate incubated for 1 hr by AlphaScreen assay
CREB-binding protein [3] = biological target: T1, CREB-binding protein; test: Binding affinity to human partial length CREBBP (R1081 to G1197 residues) expressed in bacterial expression system assessed as melting temperature by differential scanning fluorometry (reference value: 46.7 degreeC)
Target sequence in this assay (Q92793 2-2442 limits assumed): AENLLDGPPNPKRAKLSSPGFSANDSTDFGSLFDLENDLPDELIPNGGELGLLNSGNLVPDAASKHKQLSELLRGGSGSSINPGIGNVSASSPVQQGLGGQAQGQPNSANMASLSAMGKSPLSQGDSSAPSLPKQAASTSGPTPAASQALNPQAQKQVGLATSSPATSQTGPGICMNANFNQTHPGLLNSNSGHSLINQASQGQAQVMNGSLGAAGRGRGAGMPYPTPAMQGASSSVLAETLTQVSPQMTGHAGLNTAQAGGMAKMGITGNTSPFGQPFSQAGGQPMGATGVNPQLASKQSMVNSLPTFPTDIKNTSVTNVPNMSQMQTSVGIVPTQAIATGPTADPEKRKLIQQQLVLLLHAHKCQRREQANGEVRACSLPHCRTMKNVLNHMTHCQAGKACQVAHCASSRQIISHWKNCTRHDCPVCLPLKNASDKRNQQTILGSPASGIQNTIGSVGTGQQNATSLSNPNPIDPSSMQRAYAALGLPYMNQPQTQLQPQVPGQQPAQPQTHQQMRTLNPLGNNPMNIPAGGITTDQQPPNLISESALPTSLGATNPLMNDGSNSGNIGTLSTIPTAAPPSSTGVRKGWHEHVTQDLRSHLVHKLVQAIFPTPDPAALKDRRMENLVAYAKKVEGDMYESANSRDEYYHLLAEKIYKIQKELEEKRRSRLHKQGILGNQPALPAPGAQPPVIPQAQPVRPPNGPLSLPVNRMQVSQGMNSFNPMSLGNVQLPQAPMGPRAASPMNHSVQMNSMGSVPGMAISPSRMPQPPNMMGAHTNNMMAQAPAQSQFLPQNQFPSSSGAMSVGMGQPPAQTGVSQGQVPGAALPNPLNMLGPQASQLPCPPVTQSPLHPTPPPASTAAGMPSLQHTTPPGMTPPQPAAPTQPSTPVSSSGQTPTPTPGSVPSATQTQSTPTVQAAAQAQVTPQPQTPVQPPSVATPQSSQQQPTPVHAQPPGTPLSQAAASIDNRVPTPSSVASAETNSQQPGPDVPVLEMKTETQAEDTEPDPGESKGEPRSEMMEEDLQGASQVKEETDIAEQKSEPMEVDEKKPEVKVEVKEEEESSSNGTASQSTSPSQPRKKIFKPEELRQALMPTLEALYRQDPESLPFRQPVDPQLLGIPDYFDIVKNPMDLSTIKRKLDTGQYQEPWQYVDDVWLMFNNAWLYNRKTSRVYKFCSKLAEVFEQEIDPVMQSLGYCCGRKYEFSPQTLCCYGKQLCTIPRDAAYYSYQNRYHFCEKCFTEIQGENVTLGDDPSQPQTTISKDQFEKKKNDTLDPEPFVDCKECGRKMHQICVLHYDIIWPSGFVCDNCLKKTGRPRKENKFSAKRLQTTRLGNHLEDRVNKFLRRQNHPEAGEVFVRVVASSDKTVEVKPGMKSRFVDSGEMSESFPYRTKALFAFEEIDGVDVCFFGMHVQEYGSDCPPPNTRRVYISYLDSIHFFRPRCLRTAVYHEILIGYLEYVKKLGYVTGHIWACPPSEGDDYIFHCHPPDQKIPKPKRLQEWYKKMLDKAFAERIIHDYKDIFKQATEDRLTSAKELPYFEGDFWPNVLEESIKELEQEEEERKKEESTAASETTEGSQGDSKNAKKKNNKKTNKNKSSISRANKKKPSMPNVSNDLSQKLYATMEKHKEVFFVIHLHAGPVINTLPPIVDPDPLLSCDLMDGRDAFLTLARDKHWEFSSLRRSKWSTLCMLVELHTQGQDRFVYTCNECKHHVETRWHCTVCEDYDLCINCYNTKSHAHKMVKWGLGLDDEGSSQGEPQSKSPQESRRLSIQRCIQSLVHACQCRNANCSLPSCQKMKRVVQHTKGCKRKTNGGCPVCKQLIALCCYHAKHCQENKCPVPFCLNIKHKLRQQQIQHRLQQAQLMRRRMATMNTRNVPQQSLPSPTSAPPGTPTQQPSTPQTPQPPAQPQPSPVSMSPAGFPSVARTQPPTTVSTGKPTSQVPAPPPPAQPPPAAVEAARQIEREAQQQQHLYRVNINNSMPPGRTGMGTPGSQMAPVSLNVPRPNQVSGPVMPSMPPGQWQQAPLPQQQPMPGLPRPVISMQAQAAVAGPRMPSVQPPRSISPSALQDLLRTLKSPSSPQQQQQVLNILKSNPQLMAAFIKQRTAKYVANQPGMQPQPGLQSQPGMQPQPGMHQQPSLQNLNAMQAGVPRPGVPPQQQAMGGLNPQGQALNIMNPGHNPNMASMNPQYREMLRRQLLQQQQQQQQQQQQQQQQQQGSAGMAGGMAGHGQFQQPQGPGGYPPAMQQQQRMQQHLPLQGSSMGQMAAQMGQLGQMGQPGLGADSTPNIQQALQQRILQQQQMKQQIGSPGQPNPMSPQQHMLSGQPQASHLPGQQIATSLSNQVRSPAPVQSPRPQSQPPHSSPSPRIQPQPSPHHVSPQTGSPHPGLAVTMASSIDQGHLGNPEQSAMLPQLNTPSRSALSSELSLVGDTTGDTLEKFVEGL

[4] = biological target: T3, Histone acetyltransferase p300 (Homo sapiens, UniProt Q09472); test: Binding affinity to human partial length EP300 (A1040 to G1161 residues) expressed in bacterial expression system assessed as melting temperature by differential scanning fluorometry (reference value: 42.1 degreeC)
[5] = biological target: T2, Bromodomain-containing protein 4; test: Binding affinity to human partial length BRD4 bromodomain 1 long isoform (N44 to E168 residues) expressed in bacterial expression system assessed as melting temperature by differential scanning fluorometry (reference value: 50.1 degreeC)
CREB-binding protein [6] = biological target: T1, CREB-binding protein; test: Binding affinity to human partial length CREBBP (R1081 to G1197 residues) expressed in bacterial expression system by BromoELECT assay
How it was run: (§1)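 Kd by Eurofins BromoELECT, standard protocol, measured in duplicate.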
Target sequence in this assay (Q92793 whole entry): as the sequence (Q92793 whole entry) above

[7] = biological target: T3, Histone acetyltransferase p300; test: Binding affinity to human partial length EP300 (A1040 to G1161 residues) expressed in bacterial expression system by BromoELECT assay; how it was run: as §1
[8] = biological target: T2, Bromodomain-containing protein 4; test: Binding affinity to human partial length BRD4 bromodomain 1 long isoform (N44 to E168 residues) expressed in bacterial expression system by BromoELECT assay; how it was run: as §1
[9] = biological target: CREB-binding protein/Histone acetyltransferase p300 (Homo sapiens) (UniProt Q09472+Q92793); test: Inhibition of CBP/EP300 in human MM1.S cells assessed as perturbation of IRF4/Myc axis at 2.5 uM incubated for 24 hrs by immunoblot analysis
MOLM-13 = test: Cytotoxicity against human MOLM-13 cells assessed as cell growth inhibition incubated for 5 days by CellTiter-Glo luminescence assay; assay type: functional, cell-based; settings: MOLM-13, 120 h
CREB-binding protein [10] = biological target: T1, CREB-binding protein; test: Inhibition of CBP in human MOLM-13 cells assessed as reduction in H3K27Ac level at 1 to 10 uM incubated for 2 hrs by Western blot analysis; assay type: cell-based; settings: dose 1-10 µM
Target sequence in this assay (Q92793 2-2442 limits assumed): as the sequence (Q92793 2-2442 limits assumed) above

CREB-binding protein [11] = biological target: T1, CREB-binding protein; test: Inhibition of CBP in human MOLM-13 cells assessed as depletion of Myc at 1 to 10 uM incubated for 2 hrs by Western blot analysis; assay type: cell-based; settings: dose 1-10 µM
Target sequence in this assay (Q92793 2-2442 limits assumed): as above

CREB-binding protein [12] = biological target: T1, CREB-binding protein; test: Inhibition of CBP in human MOLM-13 cells assessed as reduction in H3K27Ac level at 3 uM incubated for 2 hrs
Target sequence in this assay (Q92793 2-2442 limits assumed): as above

IC50 [2] [µM] | Ratio IC50 (Homo sapiens) | Structure (SMILES) | further results
7.94 | 5 | COc1ccc(CCc2nc3cc(-c4c(C)noc4C)ccn3c2NCc2ccc(Cl)cc2)cc1 | IC50 (CREB-binding protein [1]): 1.6 µM
 | 8 | COc1ccc(CCc2nc3cc(-c4c(C)noc4C)ccn3c2NC23CC4CC(CC(C4)C2)C3)cc1 | 
 | 3 | COc1ccc(CCCc2nc3cc(-c4c(C)noc4C)ccn3c2NC2CCCCC2)cc1 | 
 | 4 | COc1ccc(CCc2nc3cc(-c4c(C)noc4C)ccn3c2NCc2ccccc2)cc1 | 
> 50 | > 3 | COc1ccc(-c2nc3cc(C)cc(C)n3c2NC23CC4CC(CC(C4)C2)C3)cc1 | 
 | 6 | Cc1noc(C)c1-c1ccn2c(NC(C)(C)C)c(CCc3ccccc3)nc2c1 | 
> 50 | > 4 | COc1ccc(-c2nc3cc(-c4c(C)noc4C)ccn3c2NC2CCCCC2)cc1 | 
 | 41 | COc1ccc(CCc2nc3cc(-c4c(C)noc4C)ccn3c2NC2CCCCC2)cc1 | Tm (CREB-binding protein [3]): 51.5 °C; Tm [4]: 46.8 °C; Tm [5]: 51.1 °C; Kd (CREB-binding protein [6]): 0.265 µM; Kd [7]: 0.285 µM; Kd [8]: 9.2 µM
 | 2 | COc1ccc(Cc2nc3cc(-c4c(C)noc4C)ccn3c2NC2CCCCC2)cc1 | 
 | 7 | COc1ccc(CCc2nc3cc(-c4c(C)noc4C)ccn3c2NCCN2CCOCC2)cc1 | 
 | 1 | Cc1noc(C)c1-c1ccn2c(NC(C)(C)CC(C)(C)C)c(CCc3ccccc3)nc2c1 | 
> 50 | > 2 | CCOc1ccc(CCc2nc3cc(-c4c(C)noc4C)ccn3c2NC(C)(C)CC(C)(C)C)cc1Cl | 
> 50 | 20 | CCOc1ccc(CCc2nc3cc(-c4c(C)noc4C)ccn3c2NC2CCCCC2)cc1Cl | 
 | 6 | COc1ccc(CCc2nc3cc(-c4c(C)noc4C)ccn3c2NC(C)C)cc1OC | 
3.02 | 0.06 | Cc1noc2cc(-c3ccn4c(NC5CCCCC5)c(CCc5ccccc5)nc4c3)ccc12 | IC50 (CREB-binding protein [1]): > 50 µM; inhibition [9]: inactive
24.5 | 3 | COc1ccc(CCCc2nc3cc(-c4c(C)noc4C)ccn3c2NC2CCCCC2)cc1Cl | IC50 (CREB-binding protein [1]): 8.96 µM; Tm (CREB-binding protein [3]): 55.2 °C; Tm [4]: 50.6 °C; Tm [5]: 51.6 °C
> 50 | > 21 | COc1ccc(CCc2nc3cc(-c4c(C)noc4C)ccn3c2NC(C)(C)C)cc1 | 
> 50 | > 6 | Cc1noc(C)c1-c1ccn2c(NCC(=O)OC(C)(C)C)c(CCc3ccccc3)nc2c1 | 

IC50 [2] [µM] | Ratio IC50 (Homo sapiens) | Structure (SMILES) | further results
 | 10 | Cc1noc(C)c1-c1ccn2c(NC3CCCCC3)c(CCc3ccccc3)nc2c1 | Tm (CREB-binding protein [3]): 49.2 °C; Tm [4]: 44.7 °C; Tm [5]: 51 °C
 | 1 | CN1Cc2cc(-c3ccn4c(NC5CCCCC5)c(CCc5ccccc5)nc4c3)ccc2NC1=O | 
> 50 | 1 | Cc1noc(C)c1-c1ccn2c(NC(C)(C)CC(C)(C)C)c(CCc3ccc(OC(C)C)cc3)nc2c1 | IC50 (CREB-binding protein [1]): > 50 µM
 | > 1 | CCOc1ccc(CCc2nc3cc(-c4c(C)noc4C)ccn3c2NC(C)(C)CC(C)(C)C)cc1 | 
> 50 | > 3 | COc1ccc(-c2nc3cc(C)cc(C)n3c2NC(C)(C)CC(C)(C)C)cc1 | 
 | 30 | CCOc1ccc(CCc2nc3cc(-c4c(C)noc4C)ccn3c2NC2CCCCC2)cc1 | 
 | 34 | COc1ccc(CCc2nc3cc(-c4c(C)noc4C)ccn3c2NC(C)C)cc1 | IC50 (CREB-binding protein [1]): 0.29 µM
> 50 | > 2 | COc1ccc(CCc2nc3cc(-c4c(C)noc4C)ccn3c2NC(C)(C)CC(C)(C)C)cc1 | 
7.94 |  | COc1ccc(CCc2nc3cc(-c4c(C)noc4C)ccc3n2C[C@H](C)N2CCOCC2)cc1Cl | IC50 (MOLM-13): 1.53 µM
 |  | COc1ccc(CCc2nc3cc(-c4c(C)noc4C)ccn3c2NC2CCCCC2)cc1Cl | Tm (CREB-binding protein [3]): 51.7 °C; Tm [4]: 47 °C; Tm [5]: 50.1 °C; Kd (CREB-binding protein [6]): 0.315 µM; Kd [7]: 0.215 µM; Kd [8]: > 10 µM; IC50 (MOLM-13): 1.74 µM; inhibition (CREB-binding protein [10]): Active; inhibition (CREB-binding protein [11]): Active; inhibition (CREB-binding protein [12]): Active; inhibition [9]: Active
> 50 | 1 | COc1ccc(CCCc2nc3cc(-c4c(C)noc4C)ccn3c2NC(C)(C)CC(C)(C)C)cc1 | IC50 (CREB-binding protein [1]): > 50 µM
0.51 | 0.06 | Cc1[nH]nc2cc(-c3ccn4c(NC5CCCCC5)c(CCc5ccccc5)nc4c3)ccc12 | IC50 (CREB-binding protein [1]): 8.02 µM; inhibition [9]: inactive
 | 7 | Cc1noc(C)c1-c1ccn2c(NC34CC5CC(CC(C5)C3)C4)c(CCc3ccccc3)nc2c1 | 
> 50 | > 23 | COc1ccc(-c2nc3cc(-c4c(C)noc4C)ccn3c2NC23CC4CC(CC(C4)C2)C3)cc1 | 
 | 28 | CCCOc1ccc(CCc2nc3cc(-c4c(C)noc4C)ccn3c2NC2CCCCC2)cc1 | 
 | 8 | COc1ccc(CCc2nc3cc(-c4c(C)noc4C)ccn3c2NC2CCCCC2)cc1OC | IC50 (CREB-binding protein [1]): 0.75 µM
 |  | Cc1noc(C)c1-c1ccc2nc(-c3ccc(N4CCN(C(=O)CCCC(=O)NCCCOCCOCCOCCCNC(=O)CCCC[C@@H]5SC[C@@H]6NC(=O)N[C@@H]65)CC4)cc3)c(NC3CCCCC3)n2c1 | Kd [7]: 13 µM
 | > 3 | COc1ccc(-c2nc3cc(-c4c(C)noc4C)ccn3c2NCC(=O)OC(C)(C)C)cc1 | 
